The conditions of data set [1]: first-in-human clinical study; cited from earlier work.
The subject of data set [2] is human monocyte-derived DCs. The data set is described as follows: Dendritic cell activation. It is filed as cell-based. Summed up:
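Commercially sourced human dendritic cells were pretreated 1 h with test compound. They were then stimulated with 1 μg/mL LPS with or without 0.037 μM PGE2 for 18 h. TNF-α in the medium was quantified with a Meso Scale Discovery human pro-inflammatory panel.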

For data set [3], the system named is EMT6 tumors. The data set is described as follows: EMT6 syngeneic tumor model efficacy study. It is filed as in vivo, BALB/c mouse. The note with it: MF-766 30 mpk. Put shortly: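 EMT6 cells (0.5 × 10^6) were implanted s.c. in the right flank of female BALB/cAnN mice aged 6–8 weeks. Treatment started at a mean tumor volume of 100 mm3 (75–125). Test compound 30 mg/kg in 10% Tween 80 was dosed orally QDx28; anti-PD-1 10 mg/kg i.p. Q4Dx4. Tumor volume = 0.5 × L × W². Relative tumor volume and TGI (%) were derived vs control; n = 9–12; one-way ANOVA vs vehicle/isotype.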

The test system of data set [4] is human CD8+ T cells. The data set is described as follows: MF-766 and pembrolizumab combination in human CD8+ T cells. The conditions noted are these: for CD8+ T cell viability: Fig S2B. It counts as cell-based. Summed up:
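CD8+ T cells were purified from frozen healthy-donor PBMCs and seeded at 1 × 10^5 cells/well in RPMI-1640 with 10% heat-inactivated FBS and 2 mM L-glutamine. Test compound was titrated from 3 µM in 3-fold steps ± PGE2 (10 nM), with pembrolizumab or human IgG4 isotype at 20 µg/mL. Cells were activated with anti-CD3/CD28 beads plus 100 U/mL IL-2 for 24 h at 37°C; IFN-γ was read by Meso Scale Discovery.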

The conditions of data set [5]: rat AIA model; cited from earlier work.
Data set [6] has as its system CRC patient blood. The data set is described as follows: Ex vivo whole blood LPS-stimulated TNF-α assay. It counts as cell-based, human. The note with it: 1 μg/mL LPS + PGE2. Put shortly: (§1)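 Blood was collected in sodium heparin. Healthy-donor blood was used fresh on assay day; CRC patient blood was drawn 1 day before and shipped overnight. Samples were pretreated 1 h with test compound, then stimulated with 1 μg/mL LPS (final) ± 0.037 μM PGE2 for 18 h. After centrifugation, TNF-α in the supernatant was measured by Meso Scale Discovery.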

Data set [7] relates to human primary tumor histoculture. As to the kind of experiment: Human tumor histoculture. It is filed as cell-based. The conditions noted are these: histoculture system. Put shortly:
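Tumor tissue was trimmed of fat, cut into ~400 µm slices and cultured at the air–liquid interface (37°C, 5% CO2) in DMEM with 10% FBS and penicillin/streptomycin. Slices were stimulated with 50 ng/mL anti-human CD3 plus test compound or DMSO for 48 h. IFN-γ, IL-2 and TNF-α were measured by Meso Scale Discovery and expressed as fold change vs DMSO (mean ± S.E.M, n = 8).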

The test system of data set [8] is EMT6 tumors. The data set is described as follows: Flow cytometry of immune infiltrates in EMT6 tumors. The conditions noted are these: EMT6, single-agent treatment. It is filed as in vivo, mouse. Put shortly:
(§2)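 Mice bearing 100 mm3 tumors were dosed as in the efficacy schedule, and tumors were harvested on day 8. Tumors were weighed, enzymatically dissociated and filtered (70 µm). Then 2–3 million cells were stained with fixable viability dye, Fc-blocked 10 min on ice and surface-stained 30 min on ice. Populations were gated within viable CD45+ singlets (NK CD3−CD335+CD49b+; gMDSC CD11b+Ly6G+; macrophages; DCs) and reported as % CD45+ and cells/mg tumor; n = 9–10.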

Data set [9] relates to healthy human whole blood. The data set is described as follows: Ex vivo whole blood LPS-stimulated TNF-α assay. It counts as cell-based. The note with it: 1 μg/mL LPS + PGE2. Put shortly:
as §1

The nature of data set [10]: Pharmacokinetic parameters of MF-766 in mice. The note with it: female, C57/B6, mouse, in vivo, po.
Data set [11] deals with bone marrow-derived dendritic cells (BMDCs). The data set is described as follows: Dendritic cell activation. The note with it: mouse BMDCs. It is filed as cell-based, C57/BL6 mice. Put shortly:
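Bone marrow flushed from C57BL/6 femurs was cultured 6 days in RPMI with 20 ng/mL mouse GM-CSF and 20 ng/mL mouse IL-4 to give immature DCs. Cells were pretreated 1 h with test compound, then given 1 μg/mL LPS ± 0.037 μM PGE2 for 18 h. Supernatant TNF-α was read with a Meso Scale Discovery mouse panel.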

The subject of data set [12] is CT26 tumors. The data set is described as follows: CT26 syngeneic tumor model efficacy study. It counts as in vivo, BALB/c mouse. Put shortly: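 Female BALB/cAnN mice (6–8 weeks) received 0.5 × 10^6 CT26 cells s.c. in the lower right flank. Dosing began at a mean tumor volume of 100 mm3 (75–125). Test compound 30 mg/kg (10% Tween 80) or vehicle was given orally QDx21; anti-PD-1 or isotype was given 10 mg/kg i.p. Q4Dx4. Volume = 0.5 × L × W², followed 60 days. RTV and TGI (%) were calculated; n = 9–12; one-way ANOVA vs vehicle/isotype.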

The test system of data set [13] is CT26 tumors. The data set is described as follows: Flow cytometry of immune infiltrates in CT26 tumors. It is filed as in vivo, mouse. Summed up:
as §2
For orientation: In flow cytometry, cells or beads pass a laser one at a time.

Data set [14] deals with THP-1 cells. As to the kind of experiment: THP-1 LPS-stimulated TNF-α assay. It counts as cell-based, human. The conditions noted are these: 1 h pretreatment, 1 μg/mL LPS + PGE2. Summed up: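 THP-1 monocytes were preincubated 1 h with graded test compound concentrations. They were then stimulated with 1 μg/mL LPS, with or without 0.33 μM PGE2, for 18 h. Cells were centrifuged and TNF-α in the supernatant was quantified by Meso Scale Discovery.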

In data set [15] the test system is Human NK cells. The data set is described as follows: Natural killer cell activation. It counts as cell-based.
For data set [16], the system named is PGE2-induced MDSCs / autologous CD8+ T cells. As to the kind of experiment: Suppressive myeloid cell and T-cell co-culture assay. The note with it: 1:4 ratio, anti-CD3/CD28 beads, vs DMSO control; MF-766 10, 1, 0.1, 0.01 μM. It is filed as cell-based, human.
Data set [17] concerns primary tumor digests. The data set is described as follows: Anti-CD3-stimulated primary tumor digest culture. The conditions noted are these: without PGE2 spike. It counts as cell-based, human. Summed up: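 Cells were plated at 0.1 × 10^6/well, from four donors, and cultured 48 h. IFN-γ and TNF-α in supernatants were read on a Meso Scale Discovery platform; technical-replicate means were taken per donor.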

On to `C[C@H](NC(=O)c1c(C(F)F)nn(C)c1Oc1cccc(C(F)(F)F)c1)c1ccc(C(=O)O)cc1` [E-7046], for which the tolerability result in [1] is reported as “well tolerated”.

Broadly, the AUC(0-t) is exposure summed from dosing to a finite time, without extrapolation to infinity. A higher AUC(0-t) goes with high exposure. As usually defined, the Cmax is the maximum level reached in the sampled fluid or tissue. Usually Tmax stands for the time from dosing to the highest level. For `O=C(O)c1ccc(C2(NC(=O)c3cccc4ccn(Cc5ccc(C(F)(F)F)cc5)c34)CC2)cc1` [MF-766, 4-[1-[([1-[4-(trifluoromethyl)benzyl]-1H-indol-7-yl]carbonyl)amino]cyclopropyl]be nzoic acid], the entries for the “restoration of PGE2-suppressed TNF-α production” value in data set [2] (1 μg/mL LPS + PGE2), in data set [6] and in data set [11] (1 μg/mL LPS + PGE2) were “fully restored”, “partially restored” and “fully restored”, respectively. Besides, the single-agent activity entry in data set [3] is listed as “did not show single-agent activity”. The “CD8+ T cell viability” value in data set [4] is listed as “Neither PGE2 nor MF-766 addition affected”. Further, in data set [4] (PGE2 10 nM, anti-CD3/CD28 beads, 24 hours, MF-766 alone), the “reversal of PGE2-mediated inhibition of IFN-γ production” value was “reversed PGE2-mediated inhibition of IFN-γ production”. Besides, the “potency compared to other COX-2 inhibitors, including celecoxib and MF-tricyclic” value in data set [5] is given as “greater than 200 fold”. Also, the “anti-CD3–stimulated IFN-γ, IL-2, and TNF-α secretion” value in [7] was “increase”. Moreover, in [8], the “CD8+ or NK cell infiltration into tumors” value is “did not significantly increase”. In [8] (absolute numbers per mg not significant), the “percentage of gMDSCs” value was “significantly decreased”. Besides, in [9], the “reversal of PGE2 suppression of LPS-stimulated TNF-α production” value is listed as “partially reversed”. The AUC(0-t) worked out at 57.5 ± 10.8 µM·h in data set [10] (30 mg/kg) and 255 ± 97.3 µM·h in [10] (100 mg/kg). For the same compound, the Cmax in data set [10] (30 mg/kg) is 15 ± 4.37 µM; in data set [10] (100 mg/kg), 24.1 ± 6.01 µM. Also, the Tmax in data set [10] (30 mg/kg) and in [10] (100 mg/kg) was 30 min in each case. Further, the “tumor progression on monotherapy” value in data set [12] (MF-766 30 mpk monotherapy) is on record as “all tumors progressed”. In data set [12] (compared to vehicle/isotype treated group, MF-766 30 mpk, muDX400 10 mpk), this compound came in with a tumor volume reduction of 49%. Moreover, in [13] (CT26), the “MHCII high/low macrophage ratio” value is reported as “increased”. The “NK cells, percentage in CD45+ fraction and absolute number per mg tumor” value in [13] (CT26, D8) was “significantly enriched”. The “CD3+ T cells, frequency of CD45+ cells and absolute numbers in the tumor” value in data set [13] (CT26, D8, primarily CD8+ T cells, not CD4+) is “significant enrichment”. Further, in data set [13] (CT26, D8 post-therapy), the “absolute numbers of tumor-infiltrating CD45+ leukocytes per mg tumor” value is “significantly increased”. In addition, in data set [13] (CT26, single-agent treatment), the “CD8+ DCs” value was “remarkable increase”. Moreover, in data set [13] (day 8, difference did not reach statistical significance), the CT26 tumor weight result was “trend toward reduction in size”. In data set [14], the “reversal of PGE2-decreased LPS-stimulated TNF-α production” value is reported as “fully reversed”. Further, the “reversal of PGE2-suppressed IFN-γ secretion” value in data set [15] (1 h pretreatment, 50 ng/mL IL-2 ± PGE2 overnight) is “reversed by pretreatment with MF-766 in a dose-dependent manner”. In [15] (conditions of Figure 2b (Fig S2A)), the NK cell viability result is reported as “not affected”. Moreover, the “reversal of MDSC/PGE2 suppression of IFN-γ release from CD8+ T cells” value in data set [16] is listed as “reversed by MF-766 in a dose-dependent manner”.

Turning to `CCCCC[C@H](O)/C=C/[C@H]1[C@H](O)CC(=O)[C@@H]1C/C=C\CCCC(=O)O` [PGE2, Prostaglandin E2, reference compound], the “suppression of TNF-α production” value in data set [2] (compared to LPS alone) and in data set [11] (compared to LPS alone) was ~ 30% each time. Further, in data set [4], the “CD8+ T cell viability” value was “Neither PGE2 nor MF-766 addition affected”.

As to “pembrolizumab: humanized monoclonal immunoglobulin (Ig)G4 antibody against PD-1”, the “IFN-γ and TNF-α secretion” value in [17] was “enhanced”.

Source of the values: article PMC7993229 (Oncoimmunology, 2021).
